Blank lines part the entries; values can stand above or below the molecule they belong to.
Key:
[1] = Permeability across apical to basolateral side in human Caco2 cells; format: ADME, cell-based; settings: Caco-2, read-out: permeability
[2] = Cmax in rat at 10 mg/kg, po; format: ADME, organism-based; parameters: dose 10 mg/kg, route oral; settings: in vivo
Summary of the method: (§1)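 Single-compound oral PK after overnight fast; 10 mg/kg given as suspension in 0.5% methylcellulose and 0.3% Tween-80, with or without 1% NMP as added solubilizer; N=3 per dose and route. Plasma kept on ice, centrifuged at 4°C, stored near -20°C, extracted by solid phase, quantified by HPLC-UV or LC/MS against blank-plasma standards (LOQ 7 ng/mL); non-compartmental analysis.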

[3] = Mean residence time in rat at 10 mg/kg, po; format: ADME, organism-based; parameters: dose 10 mg/kg, route oral; settings: in vivo; summary of the method: as §1
[4] = Plasma concentration in rat at 4 mg/kg, po cassette dosing after 1 hr; format: ADME, organism-based; parameters: dose 4 mg/kg, route oral
Summary of the method: (§2)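 Cassette screen: mixture of 4 compounds, each at 4 mg/kg, dosed orally to 2 rats; plasma sampled at 1 h and 2 h, solid-phase extracted and quantified by HPLC-UV or LC/MS against calibration standards in blank plasma (LOQ 7 ng/mL).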

[5] = Volume of distribution at steady state in rat at 2 mg/kg, iv; format: ADME, organism-based; parameters: dose 2 mg/kg, route intravenous; settings: in vivo, read-out: Vdss
Summary of the method: (§3)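 Fasted animals dosed IV by bolus at 2 mg/kg in 70% PEG-400:30% water; N=3 per dose and route. Plasma separated at 4°C, stored near -20°C, solid-phase extracted, assayed by HPLC-UV or LC/MS with blank-plasma calibration (r2 > 0.99, LOQ 7 ng/mL); parameters from non-compartmental analysis.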

[6] = Clearance in rat at 2 mg/kg, iv; format: ADME, organism-based; parameters: dose 2 mg/kg, route intravenous; settings: in vivo; summary of the method: as §3
[7] = Half life in rat at 2 mg/kg, iv; format: ADME, organism-based; parameters: dose 2 mg/kg, route intravenous; settings: in vivo; summary of the method: as §3
[8] = Inhibition of Hepatitis C virus genotype 1b Con1 NS5B RNA dependent RNA polymerase activity using Bright-Glo luciferase substrate by cell-based 1b luciferase reporter assay; parameters: species or system Hepatitis C virus (isolate Con1)
Summary of the method: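 Cell-based genotype 1b luciferase reporter replicon assay; EC50 determined in duplicate, values averaged over at least two determinations.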

[9] = Half life in human liver microsomes; format: ADME
[10] = Plasma concentration in rat at 4 mg/kg, po cassette dosing after 2 hrs; format: ADME, organism-based; parameters: dose 4 mg/kg, route oral; summary of the method: as §2
[11] = Oral bioavailability in rat at 10 mg/kg; format: ADME, organism-based; settings: in vivo; summary of the method: as §1
[12] = AUC in rat at 10 mg/kg, po; format: ADME, organism-based; parameters: dose 10 mg/kg, route oral; settings: plasma; summary of the method: as §1
[13] = Inhibition of HCV full-length NS5B polymerase; parameters: species or system Hepacivirus hominis
Summary of the method: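 Polymerase inhibition with full-length NS5B enzyme in a biochemical assay; IC50 averaged from duplicate measurements, at least two determinations.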

[14] = Oral bioavailability in monkey at 10 mg/kg; format: ADME, organism-based, Macaca mulatta; settings: rhesus monkey, in vivo; summary of the method: as §1
Hepatitis C virus = assay: Antiviral activity against Hepatitis C virus genotype 1b assessed as shift in EC50 by cell-based replicon assay in presence of 40% human serum; format: functional, Hepacivirus hominis
[15] = Lipophilicity, log D of the compound at pH 7.4; format: physicochemical; settings: buffer
[16] = Plasma protein binding in human; format: ADME, cell-free; settings: read-out: PPB (converted)
Cytochrome P450 2D6 = Cytochrome P450 2D6 (Homo sapiens, UniProt P10635); assay: Inhibition of CYP2D6 (unknown origin); format: ADME
Cytochrome P450 1A2 = target: T1, Cytochrome P450 1A2 (Homo sapiens, UniProt P05177); assay: Inhibition of CYP1A2 (unknown origin); format: ADME
T1 sequence (P05177 whole entry): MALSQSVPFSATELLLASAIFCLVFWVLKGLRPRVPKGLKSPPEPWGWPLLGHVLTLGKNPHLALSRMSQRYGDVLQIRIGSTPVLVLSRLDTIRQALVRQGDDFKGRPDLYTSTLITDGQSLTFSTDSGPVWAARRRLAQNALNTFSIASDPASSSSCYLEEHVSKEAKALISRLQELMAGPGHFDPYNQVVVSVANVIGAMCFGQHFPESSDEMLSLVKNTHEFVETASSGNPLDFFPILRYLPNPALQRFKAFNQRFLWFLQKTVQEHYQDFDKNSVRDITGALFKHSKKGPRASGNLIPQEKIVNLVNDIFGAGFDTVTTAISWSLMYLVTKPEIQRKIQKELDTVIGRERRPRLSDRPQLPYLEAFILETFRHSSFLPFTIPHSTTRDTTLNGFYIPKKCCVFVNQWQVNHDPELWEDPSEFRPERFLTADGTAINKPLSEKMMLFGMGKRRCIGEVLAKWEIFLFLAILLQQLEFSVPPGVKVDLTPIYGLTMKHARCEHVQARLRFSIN

[17] = Cytotoxicity against human HuH7 cells assessed as cell viability by MTT assay; format: cell-based; settings: Huh-7 cells, read-out: TC50 (the source's name)
[18] = Inhibition of recombinant Hepatitis C virus genotype 1b Con1 NS5B RNA dependent RNA polymerase delta21; parameters: species or system Hepatitis C virus subtype 1b
Summary of the method: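 Biochemical polymerase assay with C-terminally truncated genotype 1b NS5B∆21; IC50 taken as mean of duplicates.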

[19] = Dissociation constant, pKa of the compound; format: physicochemical
Summary of the method: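 pKa derived from pH titration curves.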

Cytochrome P450 2C9 = Cytochrome P450 2C9 (Homo sapiens, UniProt P11712); assay: Inhibition of CYP2C9 (unknown origin); format: ADME
[20] = Permeability across apical at pH6 to basolateral side at pH 7.4 in human Caco2 cells; format: ADME, cell-based; settings: Caco-2, pH 6, read-out: permeability
Summary of the method: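 Caco-2 monolayer permeability measured apical to basolateral, apical side at pH 6.0 and basolateral at pH 7.4.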

Cytochrome P450 2D6, sequence (P10635 whole entry): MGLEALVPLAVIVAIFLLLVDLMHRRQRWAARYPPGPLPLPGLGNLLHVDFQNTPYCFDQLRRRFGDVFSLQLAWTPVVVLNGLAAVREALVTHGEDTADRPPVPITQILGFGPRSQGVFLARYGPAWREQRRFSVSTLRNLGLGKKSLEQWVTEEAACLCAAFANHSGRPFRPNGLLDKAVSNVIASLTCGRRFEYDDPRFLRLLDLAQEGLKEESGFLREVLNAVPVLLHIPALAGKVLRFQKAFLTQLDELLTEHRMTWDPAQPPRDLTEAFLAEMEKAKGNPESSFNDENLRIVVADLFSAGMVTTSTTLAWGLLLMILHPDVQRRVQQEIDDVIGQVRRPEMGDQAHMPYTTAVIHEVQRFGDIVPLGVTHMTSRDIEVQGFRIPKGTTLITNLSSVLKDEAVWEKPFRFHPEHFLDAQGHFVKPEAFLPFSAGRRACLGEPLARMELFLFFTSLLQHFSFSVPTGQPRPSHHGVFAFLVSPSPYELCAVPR
Cytochrome P450 2C9, sequence (P11712 whole entry): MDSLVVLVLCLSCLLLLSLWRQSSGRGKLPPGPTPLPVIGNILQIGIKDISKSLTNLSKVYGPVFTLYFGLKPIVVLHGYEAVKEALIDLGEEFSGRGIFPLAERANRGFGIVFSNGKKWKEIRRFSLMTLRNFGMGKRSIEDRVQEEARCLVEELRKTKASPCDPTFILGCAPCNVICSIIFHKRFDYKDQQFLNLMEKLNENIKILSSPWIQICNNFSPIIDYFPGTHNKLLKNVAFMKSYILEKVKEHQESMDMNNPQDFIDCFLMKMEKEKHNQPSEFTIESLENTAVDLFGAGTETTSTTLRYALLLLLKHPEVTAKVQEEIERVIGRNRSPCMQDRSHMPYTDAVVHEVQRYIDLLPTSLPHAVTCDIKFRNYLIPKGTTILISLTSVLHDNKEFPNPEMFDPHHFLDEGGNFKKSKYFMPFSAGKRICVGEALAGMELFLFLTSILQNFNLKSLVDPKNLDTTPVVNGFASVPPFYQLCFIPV

Papp A→B [1]: 17 ×10⁻⁶ cm/s | Cmax [2]: 4.1 µM | MRT [3]: 4.1 h | concentration at 1 h [4]: 1700 nM | Vd [5]: 0.29 L/kg | clearance [6]: 3.7 mL/min/kg | half-life [7]: 126 min | EC50 [8]: 13 nM | half-life [9]: > 300 min | concentration at 2 h [10]: 1100 nM | bioavailability [11]: 16% | AUC [12]: 10.6 µM·h | IC50 [13]: 200 nM
Structure (SMILES): COCCOc1cc(NC(=O)C2(NC(=O)c3ccc4c(C5CCCC5)c(-c5ncc(Cl)cn5)n(C)c4c3)CCC2)ccc1/C=C/C(=O)O

Structure (SMILES): Cn1c(-c2ccccn2)c(C2CCCC2)c2ccc(C(=O)NC3(C(=O)Nc4ccc(/C=C/C(=O)O)cc4)CCC3)cc21 [BILB-1941]
bioavailability [14]: 70% | fold change (FC) (Hepatitis C virus): 3 | logD [15]: 3.3 | fraction unbound [16]: 0.008 | IC50 (Cytochrome P450 2D6): > 30 µM | IC50 (Cytochrome P450 1A2): 13 µM | CC50 [17]: 93 µM | IC50 [18]: 67 nM | pKa [19]: 4.5 | IC50 (Cytochrome P450 2C9): 3.5 µM | Papp A→B [20]: 11 ×10⁻⁶ cm/s | AUC [12]: 23 µM·h | IC50 [13]: 60 nM

Reference: ChEMBL document CHEMBL3351932, “Discovery of BI 207524, an indole diamide NS5B thumb pocket 1 inhibitor with improved potency for the potential treatment of chronic hepatitis C virus infection” (J Med Chem, 2014)
